Compounds with a hit are over-represented: about 3.7% of the library has one in this group of screens.
aDG glyco act: increases alpha dystroglycan glycosylation; Pro5-aDG cells, alpha-DG glycosylation AlphaScreen (IIH6); 0% Pro5, 100% B10-LARGE cell signal; activation, % at 10 µM; hit rate 0.22% among 360,000;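 active = activation of at least 8% versus controls, or a plate z-score of at least 8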;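 note: Pro5 are CHO cells carrying HIG-tagged alpha-DG that lacks glycosylation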
proCasp7 act: counter-screen: procaspase-7 (human) activation; recombinant procaspase-7, Ac-DEVD-pNA absorbance 405 nm; D23A/D198A/D206A triple mutant, cannot self-cleave; scale: DMSO 0, 5 µM enzyme 100; activation, % at 8.5 µM; hit rate 0.093% among 330,000;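 active = percent activation above the screen-wide mean plus 3 SD, cut at about 25% in these data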
Target sequence (P55210 whole entry D23A/D198A/D206A): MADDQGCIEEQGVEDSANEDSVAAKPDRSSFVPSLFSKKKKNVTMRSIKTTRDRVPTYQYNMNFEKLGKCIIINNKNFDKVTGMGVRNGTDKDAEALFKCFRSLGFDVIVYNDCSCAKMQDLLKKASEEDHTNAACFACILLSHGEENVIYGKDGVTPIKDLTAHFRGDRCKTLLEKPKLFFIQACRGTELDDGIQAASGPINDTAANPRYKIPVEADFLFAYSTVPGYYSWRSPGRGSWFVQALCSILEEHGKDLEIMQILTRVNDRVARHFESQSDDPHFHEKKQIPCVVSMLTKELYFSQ
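buffer or medium = Zinc-free HEPES/NaCl buffer, pH 7.4 | material = Procaspase-7 triple mutant (PC-7 D3A) | input = 2 µM procaspase-7 mutant as dispensed | signal = Epi-absorbance of released pNA at 405 nm, two timepoints | timing = 1 h preincubation, 2 h reaction | replicates = singlicate compound testing | evaluation = % activation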
NR3A LBD binder: NR3A (human) ligand-binding domain modulation. AID 1259313. NR3A LBD differential scanning fluorimetry, Tm shift; 0% = protein alone, 100% = glycine-bound protein. hit rate 2.5% among 340,000. Tm shift relative to glycine control, % at 25 µM;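 active = melting temperature shift of at least 10% of the positive control shift, at one fixed dose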
procasp3 activ: procaspase-3 (human) activation; recombinant procaspase-3 D3A, Ac-DEVD-pNA absorbance 405 nm; activation, % at 8.5 µM; hit rate 0.11% among 330,000;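 active = activation above the mean of all tested compounds plus 3 SD, cut at about 21% in these data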;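 note: 0% = DMSO alone and 100% = DMSO wells spiked with extra 5 µM PC-3 D3A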
Target sequence (P42574 whole entry D9A/D28A/D175A): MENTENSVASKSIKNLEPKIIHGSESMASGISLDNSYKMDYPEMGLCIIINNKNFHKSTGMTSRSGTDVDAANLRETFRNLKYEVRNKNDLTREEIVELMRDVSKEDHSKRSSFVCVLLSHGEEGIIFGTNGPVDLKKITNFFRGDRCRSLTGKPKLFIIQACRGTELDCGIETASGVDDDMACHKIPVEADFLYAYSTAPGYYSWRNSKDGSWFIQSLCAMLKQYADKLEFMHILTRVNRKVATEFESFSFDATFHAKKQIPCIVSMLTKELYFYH
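Assay system – Procaspase-3 D3A mutant · Benchmarks – DMSO low control, extra-enzyme high control · Technique – 405 nm absorbance of p-nitroaniline, reads at 0 and 120 min · Doses – 8.5 µM nominal · Measure – % activation between DMSO and enzyme-spiked controls · Also added – Ac-DEVD-pNA chromogenic peptide substrate · Schedule – 1 h compound preincubation, 2 h substrate hydrolysis at 25 °C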
MPTP inh: permeability transition pore inhibition; isolated mouse mitochondria, Ca2+ swelling absorbance, 30 min; inhibition, % at 10 µM; hit rate 1.4% among 360,000;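 active = inhibition of 50% or more, scaled per plate between neutral and stimulator controls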;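 note: 0% = DMSO wells given calcium and 100% = 1 mM EGTA wells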
An asterisk follows results filed as active; x = not tested or not shown.

SMILES	aDG glyco act	proCasp7 act	NR3A LBD binder	procasp3 activ	MPTP inh
COc1ccc(NC(=O)O/N=C/c2ccc(Br)cc2)cc1	0	-1	34*	-1	-1
CC(=O)c1cccc(NC(=O)C(=O)Nc2cccc3ccccc23)c1	0	6	62*	-2	-1
FC(F)(F)c1cc(CCN2C(=S)NC[C@@H]2Cc2ccccc2)cc(C(F)(F)F)c1	0	0	13*	3	1
CCc1cccc2c(/C=N/NC(=O)c3cccc(S(=O)(=O)Nc4ccccc4Cl)c3)c[nH]c12	0	-2	27*	3	-3
COc1ccc(C2=NN(c3ccccc3)C(c3ccc(OC)c(OC)c3)C2)cc1 (stereo unspecified)	0	-23	2	-14	2
Nc1cccc(-c2nc3cc(S(=O)(=O)c4ccc5oc(-c6cccc(N)c6)nc5c4)ccc3o2)c1	0	-5	24*	3	2
CCCCOc1ccc(/C=N/NC(=O)c2csc(C)c2C)cc1	1	2	28*	1	-11
CC1(C(=O)NCC2CC2)CCN1C(=O)C1(c2ccccc2)CC1 (stereo unspecified)	0	x	x	x	-1
O=C(Nc1ccc(NC(=O)c2cccs2)cc1)c1ccccc1	0	9	16*	2	0
CNC(=O)CC1C(=O)N(Cc2ccccc2)C(=S)N1NC(=O)c1cccc(F)c1 (stereo unspecified)	0	-9	14*	7	-1
Cc1cc(C)cc(N(CC(=O)Nc2ccc(-c3nc4ccc(C)cc4s3)cc2)S(C)(=O)=O)c1	1	10	26*	2	11
N#Cc1cccc(NC(=O)c2ccc(S(=O)(=O)N3CCOCC3)cc2)c1	0	-5	16*	9	-2
CCOc1ccccc1N1CCN(C(=O)CCNS(=O)(=O)c2ccccc2F)CC1	0	3	41*	-1	-1
Nc1c(Cl)ncnc1N/N=C/c1ccnc2ccccc12	0	-2	13*	-3	0
CCOc1ccc2[nH]cc(-c3csc(N)n3)c2c1	0	x	6	x	0
CCOC(=O)C1CCN(C(=O)CN2C(=O)c3ccccc3S2(=O)=O)CC1	0	6	18*	-5	-1
CC(C)(C)NC(=O)COC(=O)c1ccccc1NC(=O)c1ccco1	1	7	1	-4	1
CCOc1ccc(NC(=O)CN(C)CC(=O)Nc2ccccc2SC)cc1OCC	0	-1	18*	4	2
O=C(CSc1nnc2c(n1)[nH]c1ccc(S(=O)(=O)N3CCOCC3)cc12)Nc1ccc(F)c(F)c1	0	-9	35*	3	4
O=C(COc1ccc(Cl)cc1Cl)Nc1ccc(C(=O)Nc2ccccc2C(=O)O)cc1	0	-6	16*	1	1
Cc1ccc(NC(=O)CSc2nc(N)c3c4c(sc3n2)CSC(C)(C)C4)cc1	0	13	24*	0	10
NC(=O)c1ccsc1NC(=O)COC(=O)c1cc(Cl)ccc1O	0	6	19*	0	0
O=C(Nc1ccc(S(=O)(=O)N2CCOCC2)cc1)c1ccc(Cl)c([N+](=O)[O-])c1	0	x	35*	x	2
Cc1ccc(NC(=O)CSc2nnc(NC(=O)C3CC3)s2)cc1	0	-1	2	-2	-1
CC(=O)c1cccc(NC(=O)C(C)OC(=O)c2cc(C)oc2C)c1 (stereo unspecified)	0	x	1	x	0
SMILES	aDG glyco act	proCasp7 act	NR3A LBD binder	procasp3 activ	MPTP inh
Cc1cc(=O)oc2c(C)c(OC(C)C(=O)Nc3ccc(N4CCC(C)CC4)cc3)ccc12 (stereo unspecified)	0	3	-4	1	0
Cc1ccc(N=CC=C2OC(C)(C)C(C)(C)O2)c(C)c1	0	4	15*	4	0
CCCC(=O)Nc1nc2ccc(OC)cc2s1	0	2	0	7	0
COc1cc(/C=N/Nc2cccc3cccnc23)cc(OC)c1O	1	-15	-10	-20	4
Fc1cc(F)c2nc(Nc3nc4cc5c(cc4s3)OCO5)sc2c1	0	-65	16*	-31	37
O=C(CCN1C(=O)/C(=C\c2ccccc2)SC1=S)NNC(=O)c1ccccc1O	0	-2	12*	-9	18
O=C(Nc1ccc(C(F)(F)F)cc1)c1cc(S(=O)(=O)NCC2COc3ccccc3O2)ccc1F (stereo unspecified)	4	-5	32*	0	37
CC(=O)OC[C@@H]1CN(Cc2ccccc2)C[C@H](n2cnc3c(NC4CCCC4)ncnc32)O1	0	x	x	x	0
Cc1cc(=O)[nH]c2c(N=Nc3ccc(O)cc3)c(N)nn12	0	x	6	x	0
O=C(N/N=C/c1cccc(Cl)c1)C1CCCC1	0	16	-1	-9	1
NC(=S)N/N=C/c1ccccc1	0	-4	-3	2	0
O=C(O)c1ccc(N/N=C/C=C/c2ccc([N+](=O)[O-])o2)cc1	0	-12	12*	0	8
Cn1c(O)c(/C=C2\C=Nc3ccccc32)sc1=Nc1ccc(C(=O)O)cc1	0	10	-2	2	2
COc1ccc(/C=C2\SC(=S)N(CCC(=O)NCCc3ccc(O)cc3)C2=O)cc1	0	-3	15*	1	0
Cc1ccc(S(=O)(=O)N2C[C@H]3C(=O)C[C@@H](c4ccccc4)N(S(=O)(=O)c4ccc(Br)cc4)[C@H]3C[C@H]2c2ccccc2)cc1	0	x	x	x	1
O=C(NC(=S)Nc1cccc2c(O)cccc12)c1ccccc1[N+](=O)[O-]	0	-8	34*	-11	0
O=C(CN1C(=O)c2cccc([N+](=O)[O-])c2C1=O)N1CCc2ccccc2C1	0	x	x	x	1
O=C(NCCC(F)(F)F)C1Cc2c(-c3ccc(Cl)cc3)ccnc2O1 (stereo unspecified)	0	x	x	x	0
Cc1cc(Nc2ccccc2)n(-c2ccccc2)n1	0	16	-4	3	-2
Cc1cc(N2CCC(C)CC2)nc(-c2ccccc2O)n1	0	1	0	0	2
Cc1cc(C)c(CN2CCN(CCCn3ccc(NC(=O)OCc4ccccc4)nc3=O)CC2)c(C)c1	0	x	0	x	1
COCCNC(=O)C1(C)CCCN(Cc2cc(-c3ccccc3)on2)C1 (stereo unspecified)	0	x	x	x	-2
C[C@@H]1CN([C@@H](C)CO)C(=O)CCCn2nncc2CO[C@@H]1CN(C)C(=O)Nc1ccc2c(c1)OCO2	0	x	x	x	-1
